The subject of assay [1] is Human alphaherpesvirus 1. In words: Protective index was measured on herpes simplex virus type 1(HSV-1) infected mice, at dose of 200 mg/kg/day; ip. Type of assay: functional. To be noted: route intraperitoneal. A digest of the protocol:
(§1)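 Mice inoculated ip with 5.6 × 10^4 pfu HSV-1. Compound given ip in saline at the stated (mg/kg)/day at -40, -28, -20, -3 and +3 h relative to infection. Protection index = (control mortality − treated mortality)/control mortality; >0.25 counted as active.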

Assay [2] relates to Mus musculus. In words: Tested for in vivo antiviral activity against semliki forest virus in mice after peroral administration. Format: functional. Conditions: po. A digest of the protocol:
(§2)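 Mice got a single compound dose by the stated route 18 h before a lethal ip Semliki Forest virus challenge, 24 mice per group. ED50 is the minimum dose protecting 50% of mice, calculated by probit analysis of variance, in mg/kg.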

Assay [3] has as its system L929. The assay is described as follows: Serum interferon response from a single ip administration of 800 mg/kg employing a plaque-reduction assay.(VSV on L929 cells). Format: functional, Mus musculus. Conditions: route intraperitoneal. A digest of the protocol: (§3)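 Serum interferon measured after one ip dose of 800 mg/kg, titrated by VSV plaque reduction on L929 cells. Peak titre within 24 h scored: +++ ≥2000, ++ ≈500-1000, + ≈50-500, ± ≈10-50 units/mL.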

Assay [4] deals with Mus musculus. The assay is described as follows: Tested for in vivo antiviral activity against semliki forest virus in mice after intraperitoneal administration. Format: functional. Conditions: ip. A digest of the protocol: as §2
The subject of assay [5] is Mus musculus. In words: Tested for in vivo antiviral activity against semliki forest virus in mice after subcutaneous administration. Type of assay: functional. Conditions: sc. A digest of the protocol:
as §2

In assay [6] the test system is L929. In words: Serum interferon response from a single ip administration of 800 mg/kg employing a plaque-reduction assay.(VSV on L929 cells); range 500-1000. Format: functional, Mus musculus. To be noted: route intraperitoneal. A digest of the protocol:
as §3
For orientation: Plaque reduction counts the foci of infection that form in a cell layer.

Assay [7] deals with Human alphaherpesvirus 1. The assay is described as follows: Protective index was measured on herpes simplex virus type 1(HSV-1) infected mice, at a dose of 200 mg/kg/day; ip. Format: functional. Conditions: route intraperitoneal. A digest of the protocol: as §1
The subject of assay [8] is Human alphaherpesvirus 1. In words: Protective index was measured on herpes simplex virus type 1(HSV-1) infected mice, at a dose of 100 mg/kg/day; ip. Format: functional. Conditions: route intraperitoneal.
Assay [9] has as its system L929. The assay is described as follows: Serum interferon response from a single ip administration of 800 mg/kg employing a plaque-reduction assay.(VSV on L929 cells); range 50-500. Type of assay: functional, Mus musculus. To be noted: route intraperitoneal. An outline of the steps: as §3
In assay [10] the test system is Human alphaherpesvirus 1. In words: Protective index was measured on herpes simplex virus type 1(HSV-1) infected mice. at dose of 100 mg/kg/day; ip. Format: functional. Conditions: route intraperitoneal.
Assay [11] deals with Human alphaherpesvirus 1. In words: Protective index was measured on herpes simplex virus type 1(HSV-1) infected mice, at dose of 100 mg/kg/day; ip. Format: functional. To be noted: route intraperitoneal.
In assay [12] the test system is Human alphaherpesvirus 1. The assay is described as follows: Protective index was measured on herpes simplex virus type 1(HSV-1) infected mice. at a dose of 200 mg/kg/day, ip. Type of assay: functional. To be noted: route intraperitoneal. A digest of the protocol:
as §1

In assay [13] the test system is Human alphaherpesvirus 1. The assay is described as follows: Protective index was measured on herpes simplex virus type 1(HSV-1) infected mice at 150 mg/kg/day. Type of assay: functional. A digest of the protocol:
as §1

The ED50 is the dose at which the effect has come halfway, by size or by number of responders.

For `Nc1nc(O)c(Cl)c(-c2ccccc2)n1`, the Protection index with Human alphaherpesvirus 1 [1] came to 0.62. The ED50 in the assay with Mus musculus [2] is 90 mg/kg; in the assay with Mus musculus [4], 100 mg/kg; with Mus musculus [5], 105 mg/kg. In the assay with L929 [3], the Interferon response result is “>=2000 ml”.
With `CCc1c(O)nc(N)nc1-c1ccccc1`, the median effective dose (ED50) was 280 mg/kg in the assay with Mus musculus [2], 45 mg/kg in the assay with Mus musculus [4] and more than 400 mg/kg in the assay on Mus musculus [5]. Further, in the assay with L929 [6], the Interferon response came to 1000 mL. The Protection index in the assay on Human alphaherpesvirus 1 [7] is on record as 0.57.
Compound `CCCc1c(O)nc(N)nc1-c1ccccc1` yielded a Protection index with Human alphaherpesvirus 1 [8] of 0.13. In the assay on Mus musculus [4], this compound gave a 50% effective dose (ED50) of more than 400 mg/kg.
Compound `Nc1nc(O)c(I)c(-c2ccccc2)n1` displayed an Interferon response in the assay on L929 [9] of 500 mL. In addition, the ED50 is more than 400 mg/kg in the assay with Mus musculus [2], 50 mg/kg in the assay on Mus musculus [4] and 25 mg/kg with Mus musculus [5]. Further, the Protection index in the assay with Human alphaherpesvirus 1 [10] is 0.86.
Regarding `CCOCCc1c(O)nc(N)nc1-c1ccccc1`, the figures for the ED50 with Mus musculus [2], with Mus musculus [4] and in the assay with Mus musculus [5] were more than 400 mg/kg, more than 800 mg/kg and more than 400 mg/kg, respectively. Besides, the Protection index with Human alphaherpesvirus 1 [8] was found to be 0.15.
In the case of `Cc1c(O)nc(N)nc1-c1ccccc1`, the Interferon response entry with L929 [3] is reported as “>=2000 ml”. The compound further yielded a Protection index in the assay on Human alphaherpesvirus 1 [11] of 0.35. Also, the ED50 in the assay on Mus musculus [4] is 185 mg/kg.
Consider `Cc1nc(N)nc(O)c1I`, for which, in the assay on L929 [6], the Interferon response amounted to 1000 mL. Besides, the ED50 in the assay on Mus musculus [4] was 200 mg/kg. In the assay on Human alphaherpesvirus 1 [12], this compound showed a Protection index of 0.16.
`C=CCc1c(O)nc(N)nc1-c1ccccc1` gave an Interferon response in the assay with L929 [9] of 50 mL. Further, the 50% effective dose (ED50) in the assay on Mus musculus [2] is more than 400 mg/kg; with Mus musculus [4] it was 95 mg/kg; in the assay with Mus musculus [5], more than 400 mg/kg. Besides, in the assay on Human alphaherpesvirus 1 [7], the Protection index is 0.43.
With `C#CCc1c(O)nc(N)nc1-c1ccccc1`, the figures for the median effective dose (ED50) with Mus musculus [2] and in the assay on Mus musculus [4] were more than 400 mg/kg and 130 mg/kg, respectively.
Regarding `Cc1nc(N)nc(O)c1Br`, the Interferon response in the assay on L929 [3] was 1000 mL. This compound came in with a Protection index in the assay with Human alphaherpesvirus 1 [13] of 0.4. Moreover, in the assay on Mus musculus [4], the 50% effective dose (ED50) worked out at 250 mg/kg.
Turning to `Nc1nc(=O)c(Br)c(-c2ccccc2)[nH]1` [BROPIRIMINE], the median effective dose (ED50) was found to be 100 mg/kg with Mus musculus [2], 100 mg/kg in the assay with Mus musculus [4] and 50 mg/kg with Mus musculus [5]. In the assay with L929 [3], the Interferon response result is “>=2000 ml”.

The record behind these values is ChEMBL document CHEMBL1121397, “5-substituted 2-amino-6-phenyl-4(3H)-pyrimidinones. Antiviral- and interferon-inducing agents” (1980).
